Measured values reported in ChEMBL document CHEMBL4364254 (J Med Chem, 2019).
Calls of active or inactive are those of the source. The rule behind the calls is not given here.

Experiments:
[1] = Half life in Sprague-Dawley rat plasma at 1 mg/kg, po by LC-MS/MS analysis; assay type: ADME, organism-based
Mus musculus = experiment: Anti-hepatosteatosis activity in ethanol-induced C57BL/6 mouse model of hepatic steatosis assessed as reduction in hepatic lipid accumulation at 0.03 to 0.3 mg/kg, po administered once daily via gavage for last 2 weeks of study measured post-last dose by oil red O staining-based light microscopic analysis; assay type: functional, organism-based
Method in brief: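 Female C57BL/6J mice (9 weeks old, 19–21 g) were kept on Lieber–DeCarli liquid diet, with ethanol raised from 1 to 5% (v/v) over 15 d and then held for 4 weeks, pair-fed. Dosing was 0.03, 0.1 or 0.3 mg/kg by oral gavage once daily for the last 2 weeks, in 0.5% Na-CMC/1% NMP/0.3% Tween 80. Read-outs were Oil Red O on 10 μm liver sections imaged at 10× and liver weight normalized to brain weight. n = 6–10 per group; t test versus ethanol + vehicle.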

Adenosine receptor A2a = Adenosine receptor A2a (Homo sapiens, UniProt P29274); experiment: Displacement of [3H]CGS21680 from recombinant human adenosine A2A receptor after 120 mins by scintillation counting analysis
Sequence of Adenosine receptor A2a (P29274 whole entry): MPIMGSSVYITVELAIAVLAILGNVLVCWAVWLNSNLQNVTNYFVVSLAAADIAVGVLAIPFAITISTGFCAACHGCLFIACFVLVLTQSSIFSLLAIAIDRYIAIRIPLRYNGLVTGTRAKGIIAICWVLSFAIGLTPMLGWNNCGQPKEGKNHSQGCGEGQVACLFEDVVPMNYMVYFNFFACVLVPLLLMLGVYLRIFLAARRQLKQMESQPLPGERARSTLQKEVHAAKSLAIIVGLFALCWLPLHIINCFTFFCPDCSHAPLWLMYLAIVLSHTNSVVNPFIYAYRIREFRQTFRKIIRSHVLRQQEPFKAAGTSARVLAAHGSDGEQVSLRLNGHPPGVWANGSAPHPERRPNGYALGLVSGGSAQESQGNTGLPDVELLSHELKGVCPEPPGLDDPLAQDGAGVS

[2] = target: Alpha-1A adrenergic receptor (Homo sapiens, UniProt P35348); experiment: Displacement of [3H]prazosin from recombinant human alpha 1A adrenoceptor after 60 mins by scintillation counting analysis
Sequence of Alpha-1A adrenergic receptor (P35348 whole entry): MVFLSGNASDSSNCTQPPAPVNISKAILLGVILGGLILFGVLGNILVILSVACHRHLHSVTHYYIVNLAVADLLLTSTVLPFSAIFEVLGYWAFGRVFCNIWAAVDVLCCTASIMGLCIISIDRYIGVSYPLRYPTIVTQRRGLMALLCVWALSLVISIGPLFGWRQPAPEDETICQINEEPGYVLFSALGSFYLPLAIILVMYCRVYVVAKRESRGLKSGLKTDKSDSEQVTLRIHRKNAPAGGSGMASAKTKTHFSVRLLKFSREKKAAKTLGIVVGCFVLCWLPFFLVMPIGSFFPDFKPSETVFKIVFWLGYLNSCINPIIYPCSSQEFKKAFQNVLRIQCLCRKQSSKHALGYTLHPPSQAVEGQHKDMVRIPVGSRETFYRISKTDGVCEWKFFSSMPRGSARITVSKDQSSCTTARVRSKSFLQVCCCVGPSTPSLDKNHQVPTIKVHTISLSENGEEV

[3] = target: Alpha-2A adrenergic receptor (Homo sapiens, UniProt P08913); experiment: Displacement of [3H]RX 821002 from recombinant human alpha 2A adrenoceptor after 60 mins by scintillation counting analysis
[4] = target: Beta-1 adrenergic receptor (Homo sapiens, UniProt P08588); experiment: Displacement of [3H](-)CGP12177 from recombinant human beta1 adrenergic receptor after 60 mins by scintillation counting analysis
Sequence of Beta-1 adrenergic receptor (P08588 whole entry): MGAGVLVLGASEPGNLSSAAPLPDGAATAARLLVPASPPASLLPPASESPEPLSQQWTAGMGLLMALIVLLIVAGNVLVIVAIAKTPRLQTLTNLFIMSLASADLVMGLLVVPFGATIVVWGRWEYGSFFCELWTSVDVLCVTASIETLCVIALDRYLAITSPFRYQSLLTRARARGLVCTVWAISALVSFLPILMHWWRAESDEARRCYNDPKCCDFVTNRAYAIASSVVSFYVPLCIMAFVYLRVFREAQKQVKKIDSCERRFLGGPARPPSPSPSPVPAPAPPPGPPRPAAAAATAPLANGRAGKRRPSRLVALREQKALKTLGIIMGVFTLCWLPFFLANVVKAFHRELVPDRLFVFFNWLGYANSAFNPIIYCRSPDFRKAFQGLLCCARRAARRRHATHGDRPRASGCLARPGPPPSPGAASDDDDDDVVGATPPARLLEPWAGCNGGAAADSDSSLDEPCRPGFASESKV

D(1A) dopamine receptor = D(1A) dopamine receptor (Homo sapiens, UniProt P21728); experiment: Displacement of [3H]SCH23390 from recombinant human D1 receptor after 60 mins by scintillation counting analysis
Histamine H1 receptor = Histamine H1 receptor (Homo sapiens, UniProt P35367); experiment: Displacement of [3H]pyrilamine from recombinant human H1 receptor after 60 mins by scintillation counting analysis
Sequence of Histamine H1 receptor (P35367 whole entry): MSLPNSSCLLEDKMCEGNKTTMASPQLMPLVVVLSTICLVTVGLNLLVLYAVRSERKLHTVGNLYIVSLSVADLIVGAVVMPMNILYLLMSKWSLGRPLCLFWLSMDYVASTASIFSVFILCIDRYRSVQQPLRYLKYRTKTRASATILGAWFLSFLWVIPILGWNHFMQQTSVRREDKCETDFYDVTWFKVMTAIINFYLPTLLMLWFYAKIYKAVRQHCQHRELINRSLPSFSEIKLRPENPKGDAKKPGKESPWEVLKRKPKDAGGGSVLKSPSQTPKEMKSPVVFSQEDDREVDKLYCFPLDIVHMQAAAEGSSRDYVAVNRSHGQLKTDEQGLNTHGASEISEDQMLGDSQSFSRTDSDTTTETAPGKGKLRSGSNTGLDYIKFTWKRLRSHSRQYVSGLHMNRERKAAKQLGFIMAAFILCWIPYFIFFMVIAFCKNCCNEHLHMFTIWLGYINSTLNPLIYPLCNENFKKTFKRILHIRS

[5] = target: Muscarinic acetylcholine receptor M1 (Homo sapiens, UniProt P11229); experiment: Displacement of [3H]pirenzepine from recombinant human M1 receptor after 60 mins by scintillation counting analysis
Sequence of Muscarinic acetylcholine receptor M1 (P11229 whole entry): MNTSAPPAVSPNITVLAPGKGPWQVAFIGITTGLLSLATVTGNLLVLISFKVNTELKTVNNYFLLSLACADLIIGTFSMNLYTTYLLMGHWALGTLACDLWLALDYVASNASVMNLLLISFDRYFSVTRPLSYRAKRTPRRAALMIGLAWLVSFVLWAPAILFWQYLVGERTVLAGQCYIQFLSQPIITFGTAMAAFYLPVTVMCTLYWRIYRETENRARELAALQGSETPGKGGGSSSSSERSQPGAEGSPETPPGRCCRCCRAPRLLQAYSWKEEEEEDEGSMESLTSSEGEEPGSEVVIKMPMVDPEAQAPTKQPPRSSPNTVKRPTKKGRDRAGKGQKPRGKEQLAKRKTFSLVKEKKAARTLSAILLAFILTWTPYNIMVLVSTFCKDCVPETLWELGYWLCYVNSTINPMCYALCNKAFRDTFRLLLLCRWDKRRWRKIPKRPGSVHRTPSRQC

[6] = target: Muscarinic acetylcholine receptor M2 (Homo sapiens, UniProt P08172); experiment: Displacement of [3H]AF-DX 384 from recombinant human M2 receptor after 60 mins by scintillation counting analysis
[7] = target: Muscarinic acetylcholine receptor M3 (Homo sapiens, UniProt P20309); experiment: Displacement of [3H]4-DAMP from recombinant human M3 receptor after 60 mins by scintillation counting analysis
[8] = target: Delta-type opioid receptor (Homo sapiens, UniProt P41143); experiment: Displacement of [3H]DADLE from recombinant human DOR after 60 mins by scintillation counting analysis
Sequence of Delta-type opioid receptor (P41143 whole entry): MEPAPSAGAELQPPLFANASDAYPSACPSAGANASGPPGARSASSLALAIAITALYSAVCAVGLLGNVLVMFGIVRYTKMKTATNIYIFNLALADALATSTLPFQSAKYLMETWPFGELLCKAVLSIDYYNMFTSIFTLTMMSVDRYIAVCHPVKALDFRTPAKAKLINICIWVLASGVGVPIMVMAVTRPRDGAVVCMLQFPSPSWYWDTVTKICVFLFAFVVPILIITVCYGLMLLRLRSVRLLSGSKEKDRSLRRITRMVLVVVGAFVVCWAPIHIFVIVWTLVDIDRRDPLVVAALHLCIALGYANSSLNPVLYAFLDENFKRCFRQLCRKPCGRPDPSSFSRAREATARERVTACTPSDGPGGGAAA

[9] = target: Kappa-type opioid receptor (Homo sapiens, UniProt P41145); experiment: Displacement of [3H]U69593 from recombinant human KOR after 60 mins by scintillation counting analysis
Sequence of Kappa-type opioid receptor (P41145 whole entry): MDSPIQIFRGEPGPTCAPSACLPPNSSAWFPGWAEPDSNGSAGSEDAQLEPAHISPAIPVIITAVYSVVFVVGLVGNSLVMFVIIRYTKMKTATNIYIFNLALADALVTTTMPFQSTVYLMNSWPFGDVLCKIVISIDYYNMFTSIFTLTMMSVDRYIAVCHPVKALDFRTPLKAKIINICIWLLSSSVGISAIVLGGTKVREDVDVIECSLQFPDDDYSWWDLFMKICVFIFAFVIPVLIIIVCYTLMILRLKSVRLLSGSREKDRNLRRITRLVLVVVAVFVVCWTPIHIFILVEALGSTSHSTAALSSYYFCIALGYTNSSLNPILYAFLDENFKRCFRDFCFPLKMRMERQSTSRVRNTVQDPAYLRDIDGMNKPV

[10] = target: 5-hydroxytryptamine receptor 1A (Homo sapiens, UniProt P08908); experiment: Displacement of [3H]8-OH-DPAT from recombinant human 5HT1A after 60 mins by scintillation counting analysis
[11] = target: 5-hydroxytryptamine receptor 1B (Homo sapiens, UniProt P28222); experiment: Displacement of [3H]GR125743 from recombinant human 5HT1B after 60 mins by scintillation counting analysis
Sequence of 5-hydroxytryptamine receptor 1B (P28222 whole entry): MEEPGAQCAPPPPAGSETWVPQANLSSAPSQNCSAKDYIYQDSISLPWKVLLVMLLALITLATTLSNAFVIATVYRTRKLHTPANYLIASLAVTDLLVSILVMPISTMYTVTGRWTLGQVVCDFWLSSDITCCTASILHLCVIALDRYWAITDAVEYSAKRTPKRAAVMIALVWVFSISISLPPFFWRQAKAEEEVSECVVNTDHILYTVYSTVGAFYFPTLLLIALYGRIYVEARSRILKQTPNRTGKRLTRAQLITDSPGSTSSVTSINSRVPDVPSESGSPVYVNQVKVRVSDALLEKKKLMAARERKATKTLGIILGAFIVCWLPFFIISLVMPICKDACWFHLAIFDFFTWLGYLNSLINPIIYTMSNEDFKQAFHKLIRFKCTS

[12] = target: 5-hydroxytryptamine receptor 2B (Homo sapiens, UniProt P41595); experiment: Displacement of [125I](+/-)DOI from recombinant human 5HT2B receptor after 60 mins by scintillation counting analysis
[13] = target: Sodium-dependent dopamine transporter (Homo sapiens, UniProt Q01959); experiment: Displacement of [3H]BTCP from recombinant human dopamine transporter after 120 mins by scintillation counting analysis
Sequence of Sodium-dependent dopamine transporter (Q01959 whole entry): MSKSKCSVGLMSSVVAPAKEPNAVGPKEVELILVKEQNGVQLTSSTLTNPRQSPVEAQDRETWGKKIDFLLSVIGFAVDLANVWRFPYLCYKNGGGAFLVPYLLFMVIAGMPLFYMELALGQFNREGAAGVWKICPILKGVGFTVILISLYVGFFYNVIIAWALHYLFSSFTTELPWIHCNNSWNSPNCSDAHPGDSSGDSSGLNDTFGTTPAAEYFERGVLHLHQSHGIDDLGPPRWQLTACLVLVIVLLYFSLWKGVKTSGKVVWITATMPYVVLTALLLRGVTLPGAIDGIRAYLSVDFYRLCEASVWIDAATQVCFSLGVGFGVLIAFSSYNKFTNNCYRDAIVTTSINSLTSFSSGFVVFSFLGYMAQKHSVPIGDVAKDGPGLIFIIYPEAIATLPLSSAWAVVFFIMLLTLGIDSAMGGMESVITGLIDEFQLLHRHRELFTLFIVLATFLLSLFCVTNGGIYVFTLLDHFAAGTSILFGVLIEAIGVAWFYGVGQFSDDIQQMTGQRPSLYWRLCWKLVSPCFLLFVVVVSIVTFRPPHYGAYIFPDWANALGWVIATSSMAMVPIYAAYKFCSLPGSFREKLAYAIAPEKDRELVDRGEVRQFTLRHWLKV

[14] = target: Sodium-dependent noradrenaline transporter (Homo sapiens, UniProt P23975); experiment: Displacement of [3H]nisoxetine from recombinant human norepinephrine transporter after 120 mins by scintillation counting analysis
[15] = target: GABA-A receptor; anion channel; experiment: Displacement of [3H]flunitrazepam from rat brain GABAA ion channel after 60 mins by scintillation counting analysis
[16] = target: Neuronal acetylcholine receptor; alpha4/beta2 (Homo sapiens, UniProt P17787+P43681); experiment: Displacement of [3H]cytisine from recombinant human alpha4beta2 nAChR after 120 mins by scintillation counting analysis; assay type: protein-complex assay
[17] = target: 5-hydroxytryptamine receptor 3A (Homo sapiens, UniProt P46098); experiment: Displacement of [3H]BRL43694 from recombinant human 5HT3 receptor after 120 mins by scintillation counting analysis
[18] = target: Voltage-dependent L-type calcium channel subunit alpha-1C (Rattus norvegicus, UniProt P22002); experiment: Displacement of [3H]nitrendipine from rat brain Cav1.2 dihydropyridine site after 90 mins by scintillation counting analysis
Androgen receptor = Androgen receptor (Homo sapiens, UniProt P10275); experiment: Displacement of [3H]methyltrienolone from recombinant human AR after 1440 mins by scintillation counting analysis
Glucocorticoid receptor = Glucocorticoid receptor (Homo sapiens, UniProt P04150); experiment: Displacement of [3H]dexamethasone from recombinant human GR after 360 mins by scintillation counting analysis
[19] = target: Tyrosine-protein kinase Lck (Homo sapiens, UniProt P06239); experiment: Activity at recombinant human LCK using Ulight-Poly GAT[EAY(1:1:1)]n as substrate measured after 10 mins by LANCE assay
[20] = target: Prostaglandin G/H synthase 2 (Homo sapiens, UniProt P35354); experiment: Activity at human recombinant COX2 using arachidonic acid as substrate measured after 5 mins by ADHP reagent based fluorescence assay
[21] = target: Amine oxidase [flavin-containing] A (Rattus norvegicus, UniProt P21396); experiment: Displacement of [3H]Ro41-1049 from rat brain MAOA after 60 mins by scintillation counting analysis
Sequence of Amine oxidase [flavin-containing] A (P21396 whole entry): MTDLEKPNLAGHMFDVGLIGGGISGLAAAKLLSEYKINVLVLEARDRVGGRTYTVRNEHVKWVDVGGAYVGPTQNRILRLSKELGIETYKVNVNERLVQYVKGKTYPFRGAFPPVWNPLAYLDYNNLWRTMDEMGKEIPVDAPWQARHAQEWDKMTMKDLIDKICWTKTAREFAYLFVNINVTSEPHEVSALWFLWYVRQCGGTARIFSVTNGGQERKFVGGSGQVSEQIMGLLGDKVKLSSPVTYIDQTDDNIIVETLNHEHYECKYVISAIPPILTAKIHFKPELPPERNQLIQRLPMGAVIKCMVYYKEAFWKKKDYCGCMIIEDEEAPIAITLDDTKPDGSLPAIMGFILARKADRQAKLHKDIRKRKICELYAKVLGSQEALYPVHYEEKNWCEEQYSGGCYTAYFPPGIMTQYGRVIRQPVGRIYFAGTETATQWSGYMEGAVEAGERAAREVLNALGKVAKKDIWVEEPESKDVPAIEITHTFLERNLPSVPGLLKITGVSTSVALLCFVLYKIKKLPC

[22] = target: cGMP-inhibited 3',5'-cyclic phosphodiesterase 3A (Homo sapiens, UniProt Q14432); experiment: Activity at human recombinant PDE3A using [3H]cAMP as substrate measured after 15 mins by scintillation counting analysis

## O=C(Nc1ccc(OC(F)F)nc1)NC1CCN(c2ncnc3c2nc(-c2ccccc2Cl)n3-c2ccc(Cl)cc2)CC1
[1]
  half-life: 9.9 h
Mus musculus
  Activity: Active
Adenosine receptor A2a
  EC50: > 10 µM
  IC50: > 10 µM
[2]
  EC50: > 10 µM
  IC50: > 10 µM
[3]
  EC50: > 10 µM
  IC50: > 10 µM
[4]
  EC50: > 10 µM
  IC50: > 10 µM
D(1A) dopamine receptor
  EC50: > 10 µM
  IC50: > 10 µM
Histamine H1 receptor
  EC50: > 10 µM
  IC50: > 10 µM
[5]
  EC50: > 10 µM
  IC50: > 10 µM
[6]
  EC50: > 10 µM
  IC50: > 10 µM
[7]
  EC50: > 10 µM
  IC50: > 10 µM
[8]
  EC50: > 10 µM
  IC50: > 10 µM
[9]
  EC50: > 10 µM
  IC50: > 10 µM
[10]
  EC50: > 10 µM
  IC50: > 10 µM
[11]
  EC50: > 10 µM
  IC50: > 10 µM
[12]
  EC50: > 10 µM
  IC50: > 10 µM
[13]
  EC50: > 10 µM
  IC50: > 10 µM
[14]
  EC50: > 10 µM
  IC50: > 10 µM
[15]
  EC50: > 10 µM
  IC50: > 10 µM
[16]
  EC50: > 10 µM
  IC50: > 10 µM
[17]
  EC50: > 10 µM
  IC50: > 10 µM
[18]
  EC50: > 10 µM
  IC50: > 10 µM
Androgen receptor
  EC50: > 10 µM
  IC50: > 10 µM
Glucocorticoid receptor
  EC50: > 10 µM
  IC50: > 10 µM
[19]
  EC50: > 10 µM
  IC50: > 10 µM
[20]
  EC50: > 10 µM
  IC50: > 10 µM
[21]
  EC50: > 10 µM
  IC50: > 10 µM
[22]
  EC50: > 10 µM
  IC50: > 10 µM
